Compound activity deposited in PubChem by The Scripps Research Institute Molecular Screening Center.
PAFAH1B2 FP inh = PAFAH1B2 enzyme inhibitors, primary screen, biochemical, fluorescence polarization, human; Platelet-activating factor acetylhydrolase IB subunit alpha2 (Homo sapiens), P68402; recombinant PAFAH1B2, FP-rhodamine activity probe; inhibition, % at 3.39 µM; 340,000 compounds, 1.2% hits;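 active = inhibition above the mean of all tested compounds plus 3 SD, cut at about 24% in these data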;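 note: 0% = enzyme with DMSO and 100% = wells lacking PAFAH1B2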
Target sequence (P68402 whole entry, looked up): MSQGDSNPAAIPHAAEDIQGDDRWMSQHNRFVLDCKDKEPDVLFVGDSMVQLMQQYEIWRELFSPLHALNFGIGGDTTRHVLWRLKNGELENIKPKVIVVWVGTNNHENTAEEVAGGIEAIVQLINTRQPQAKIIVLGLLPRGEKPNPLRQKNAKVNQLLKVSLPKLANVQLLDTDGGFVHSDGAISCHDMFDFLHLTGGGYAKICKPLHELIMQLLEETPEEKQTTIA
VIM-2 inh = VIM-2 metallo-beta-lactamase inhibitors, primary screen, biochemical, epi-absorbance readout, Pseudomonas aeruginosa enzyme; purified VIM-2, nitrocefin hydrolysis, epi-absorbance fluorescence; inhibition, % at 5.6 µM; 290,000 compounds, 0.89% hits;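 active = inhibition above the mean of all tested compounds plus 3 SD, cutoff set per screening run, cut at about 7.5% in these data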;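 note: red hydrolysis product quenches plate fluorescence so inhibitors raise well fluorescence; 0% = enzyme with DMSO and 100% = DMSO without enzyme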
pPAFAH FP inh = pPAFAH enzyme inhibitors, primary screen, biochemical, fluorescence polarization, human; Platelet-activating factor acetylhydrolase (Homo sapiens), Q13093; inhibition, % at 3.39 µM; recombinant pPAFAH, FP-rhodamine probe fluorescence polarization; 330,000 compounds, 1.5% hits; AID 463082, 2010;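 active = inhibition above the mean inhibition across the screen plus 3 SD, cut at about 25% in these data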;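 note: inhibitors block binding of the rhodamine activity-based probe so polarization drops; 0% = enzyme with DMSO and 100% = wells lacking pPAFAH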
Target sequence (Q13093 whole entry, looked up): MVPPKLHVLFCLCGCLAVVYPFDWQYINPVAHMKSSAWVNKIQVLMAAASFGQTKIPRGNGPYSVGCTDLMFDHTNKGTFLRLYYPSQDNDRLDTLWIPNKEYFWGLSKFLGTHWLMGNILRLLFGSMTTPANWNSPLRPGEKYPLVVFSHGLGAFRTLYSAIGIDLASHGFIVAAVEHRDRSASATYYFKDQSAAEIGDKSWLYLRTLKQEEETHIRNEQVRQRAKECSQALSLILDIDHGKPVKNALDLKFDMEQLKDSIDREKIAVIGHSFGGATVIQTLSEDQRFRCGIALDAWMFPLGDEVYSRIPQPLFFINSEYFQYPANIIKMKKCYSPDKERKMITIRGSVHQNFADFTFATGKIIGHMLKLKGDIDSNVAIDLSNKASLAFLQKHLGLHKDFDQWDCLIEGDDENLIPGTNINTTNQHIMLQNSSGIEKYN
IMP-1 inhibitor = IMP-1 metallo-beta-lactamase inhibitors, primary screen, biochemical, epi-absorbance readout, Pseudomonas aeruginosa enzyme; metallo-beta-lactamase IMP-1 (Pseudomonas aeruginosa); purified IMP-1, nitrocefin hydrolysis, epi-absorbance fluorescence; inhibition, % at 5.6 µM; 290,000 compounds, 0.45% hits; AID 1556, 2009;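 active = inhibition above the mean plus 3 SD of all compounds in the same screening run, cut at about 4.5% in these data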;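 note: 0% = IMP-1 with DMSO and 100% = DMSO wells lacking enzyme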
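System: purified recombinant IMP-1 beta-lactamase. Medium: Zinc- and detergent-supplemented HEPES buffer, pH 7.1. Compound: one 5.6 µM dose […]. Schedule: 15 min preincubation plus 25 min reaction at 25 °C. Technique: Epi-absorbance fluorescence, 480 nm excitation, 530 nm emission.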
PAFAH1B3 inh = PAFAH1B3 enzyme inhibitors, primary screen, biochemical, fluorescence polarization, human; Platelet-activating factor acetylhydrolase IB subunit alpha1 (Homo sapiens), Q15102; recombinant PAFAH1B3, FP-rhodamine probe; inhibition, % at 3.39 µM; 340,000 compounds, 0.28% hits; AID 492972, 2010;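 active = inhibition above the screen-wide average of all tested compounds plus 3 SD, cut at about 25% in these data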;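 note: 0% = enzyme with DMSO only and 100% = wells lacking PAFAH1B3 protein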
PAFAH2 inh = PAFAH2 enzyme inhibitors, primary screen, biochemical, fluorescence polarization, human | 340,000 compounds, 0.99% hits | inhibition, % at 3.39 µM | recombinant PAFAH2, FP-rhodamine activity probe;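 active = inhibition above the mean over all tested compounds plus 3 SD, cut at about 30% in these data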;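 note: inhibitors block probe labeling of enzyme so polarization drops; 0% = enzyme with DMSO and 100% = wells lacking PAFAH2 protein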
* marks the source's active call; other numbers are inactive results. An excerpt weighted towards active compounds, which were near 3.6% of everything screened.

What do the screens show for `Cc1cccc(NC(=O)NNC(=O)c2cc3ccccc3cc2O)c1C`?
PAFAH1B2 FP inh: 0; VIM-2 inh: -3; pPAFAH FP inh: 34*; IMP-1 inhibitor: -1; PAFAH1B3 inh: 11; PAFAH2 inh: 5

What do the screens show for `N#CC(=C(c1ccccc1)c1ccccc1)c1ccccc1`?
PAFAH1B2 FP inh: 24*; PAFAH1B3 inh: 5; PAFAH2 inh: 0

How did CN(C(=O)COC(=O)c1ccc(Cl)c(S(=O)(=O)NCc2ccccc2)c1)C1CCS(=O)(=O)C1 (configuration not stated) do in these assays?
PAFAH1B2 FP inh: 34*; PAFAH1B3 inh: 1; PAFAH2 inh: 5

Results for Fc1ccc(-c2cc(C(F)(F)C(F)F)[nH]n2)cc1 ?
VIM-2 inh: -3; pPAFAH FP inh: 25*; IMP-1 inhibitor: -2

How did COc1ccc(C(CNC(=O)CN(C)S(=O)(=O)c2ccc(C)cc2)N2CCCC2)cc1 (configuration not stated) do in these assays?
PAFAH1B2 FP inh: 6; pPAFAH FP inh: 2; PAFAH1B3 inh: 6; PAFAH2 inh: 1

What do the screens show for `Cc1cccc(C(=O)NNC(=O)C23CC4CC(CC(C4)C2)C3)c1O`?
PAFAH1B2 FP inh: 37*; VIM-2 inh: -2; pPAFAH FP inh: 11; IMP-1 inhibitor: -2; PAFAH1B3 inh: 5; PAFAH2 inh: 31*

How did O=C(O)[C@@H]1CSC2c3ccccc3C(=O)N21 (some centres not stated) do in these assays?
PAFAH1B2 FP inh: 0; VIM-2 inh: -1; pPAFAH FP inh: -4; IMP-1 inhibitor: 25*; PAFAH1B3 inh: 8; PAFAH2 inh: -1

What do the screens show for `CCOc1ccc(S(=O)(=O)n2ccnc2C)cc1`?
VIM-2 inh: -3; pPAFAH FP inh: 0; IMP-1 inhibitor: -3

How did N#CC1=C(S)N(c2ccccc2)C(c2ccc(-c3ccccc3Cl)o2)NC1=O (configuration not stated) do in these assays?
PAFAH1B2 FP inh: 8; VIM-2 inh: 2; pPAFAH FP inh: 16; IMP-1 inhibitor: 12*; PAFAH1B3 inh: 12; PAFAH2 inh: 11

Results for O=C(O)C1CCN(C(=O)c2ccc3c(c2)OCO3)CC1 ?
PAFAH1B2 FP inh: 3; VIM-2 inh: -1; pPAFAH FP inh: 0; IMP-1 inhibitor: 0; PAFAH1B3 inh: 4; PAFAH2 inh: 5

What do the screens show for `CCCCN(Cc1ccco1)C(=O)c1cc2c(=O)[nH]c3ccc(C)cc3c2s1`?
PAFAH1B2 FP inh: 4; VIM-2 inh: 7; pPAFAH FP inh: 5; IMP-1 inhibitor: -4; PAFAH1B3 inh: -6; PAFAH2 inh: -2

How did C[C@@H]1O[C@@H](O[C@H]2[C@H](O)[C@@H](O)[C@H](Oc3c(-c4ccc(O)c(O)c4)oc4cc(O)cc(O)c4c3=O)O[C@@H]2CO)[C@H](O)[C@H](O)[C@H]1O do in these assays?
PAFAH1B2 FP inh: 2; pPAFAH FP inh: 1; PAFAH1B3 inh: 9; PAFAH2 inh: -2

Results for COc1ccc(NS(=O)(=O)c2cccc(C(=O)NNC(=O)CNC(=O)c3ccc(C)cc3)c2)cc1 ?
PAFAH1B2 FP inh: 1; pPAFAH FP inh: 34*; PAFAH1B3 inh: 13; PAFAH2 inh: 4

What do the screens show for `O=C(N[C@@H](Cc1ccccc1)C(=O)N1CCN(S(=O)(=O)c2ccc(F)cc2)CC1)c1ccco1`?
PAFAH1B2 FP inh: 24*; PAFAH1B3 inh: 12; PAFAH2 inh: 3

Results for COc1ccc(C=Nc2cccc3c(=O)[nH][nH]c(=O)c23)c2ccccc12 ?
PAFAH1B2 FP inh: 3; VIM-2 inh: -1; pPAFAH FP inh: 7; IMP-1 inhibitor: 27*; PAFAH1B3 inh: -6; PAFAH2 inh: 13

Results for CCOC(=O)c1cc(-c2ccccc2C)n(CC2CC(c3cccc([N+](=O)[O-])c3)=NO2)n1 (configuration not stated) ?
PAFAH1B2 FP inh: -2; pPAFAH FP inh: 13; PAFAH1B3 inh: 2; PAFAH2 inh: 8

What do the screens show for `Cn1c(=O)cc(OCCCC(=O)N2CCCCC2)c2ccccc21`?
PAFAH1B2 FP inh: 7; VIM-2 inh: -1; pPAFAH FP inh: 3; IMP-1 inhibitor: -8; PAFAH1B3 inh: -1; PAFAH2 inh: -6

Results for CCc1ccc(C(CC(=O)c2ccc(Cl)cc2)C(=O)O)cc1 (configuration not stated) ?
PAFAH1B2 FP inh: 2; VIM-2 inh: -2; pPAFAH FP inh: -3; IMP-1 inhibitor: -1; PAFAH1B3 inh: 6; PAFAH2 inh: 6

What do the screens show for `CCCCC(=O)NC(=S)Nc1ccccc1C(=O)Nc1ccccc1`?
PAFAH1B2 FP inh: 6; VIM-2 inh: 0; pPAFAH FP inh: -3; IMP-1 inhibitor: 13*; PAFAH1B3 inh: 8; PAFAH2 inh: -9

Results for O=C(COC(=O)/C=C/c1ccc(S(=O)(=O)N2CCOCC2)cc1)NCc1ccc(Cl)cc1 ?
PAFAH1B2 FP inh: 4; VIM-2 inh: -2; pPAFAH FP inh: 11; IMP-1 inhibitor: -2; PAFAH1B3 inh: 1; PAFAH2 inh: 15

How did CC(C)Cn1c2ccccc2c2cc(C(=O)O)ccc21 do in these assays?
PAFAH1B2 FP inh: 29*; VIM-2 inh: -3; pPAFAH FP inh: 3; IMP-1 inhibitor: 0; PAFAH1B3 inh: 3; PAFAH2 inh: 2

Results for Cc1ccc(C(=O)Nc2c3c(nn2C(C)(C)C)CS(=O)(=O)C3)cc1C ?
PAFAH1B2 FP inh: -1; VIM-2 inh: -2; pPAFAH FP inh: 4; IMP-1 inhibitor: -2; PAFAH1B3 inh: 3; PAFAH2 inh: 2

What do the screens show for `N#C/C(=C\c1cccnc1)C(=O)Nc1ccccc1[N+](=O)[O-]`?
PAFAH1B2 FP inh: 13; VIM-2 inh: -2; pPAFAH FP inh: 26*; IMP-1 inhibitor: -3; PAFAH1B3 inh: 11; PAFAH2 inh: -3

How did CC(=O)OC[C@]12CC[C@H]3[C@@](C)(CC[C@H]4C(C)(C)CCC[C@]34C)[C@@H]1C[C@H](C1=CC(=O)O[C@H]1OC(C)=O)O2 do in these assays?
pPAFAH FP inh: 50*

How did CC(C)c1ccc(/C=c2\sc3nc(-c4ccncc4)nn3c2=O)cc1 do in these assays?
PAFAH1B2 FP inh: 2; VIM-2 inh: -1; pPAFAH FP inh: 0; IMP-1 inhibitor: -4; PAFAH1B3 inh: -3; PAFAH2 inh: 6

What do the screens show for `O=C(COC(=O)c1c(Cl)cccc1Cl)NC1CCCCC1`?
PAFAH1B2 FP inh: 4; VIM-2 inh: 0; pPAFAH FP inh: 6; IMP-1 inhibitor: 0; PAFAH1B3 inh: 9; PAFAH2 inh: 8
